Data published in ChEMBL document CHEMBL3779764, “Identification and Structure-Activity Relationships of Diarylhydrazides as Novel Potent and Selective Human Enterovirus Inhibitors” (J Med Chem, 2016).

Legend:
[1] = Cytotoxicity against african green monkey Vero cells assessed as reduction in cell viability after 24 to 36 hrs by MTS-based CPE reduction assay; conditions: chlorocebus sabaeus
Outline: (§1)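 Noninfected Vero or RD cells exposed to serial compound dilutions under the CPE-assay conditions (37 °C, 24-36 h). Viability measured by MTS/PMS absorbance at 498 nm. CC50 is the concentration causing 50% death of noninfected cells.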

Enterovirus A71 [2] = experiment: Antiviral activity against Human enterovirus 71 infected in monkey African green Vero cells by MTS-based CPE reduction assay; type: functional, organism-based
Outline: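 Vero cells (5 × 10^5) seeded, then given serial compound dilutions plus 100 TCID50 EV71. Incubated at 37 °C for 24-36 h until complete CPE in the virus-infected, compound-free control. Viability read by MTS/PMS at 498 nm. EC50 is the concentration inhibiting virus-induced CPE by 50%. At least three repeats.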

[3] = Selectivity index, ratio of CC50 for african green monkey Vero cells to EC50 for Enterovirus 71; type: toxicity, cell-based; conditions: read-out: Ratio CC50/EC50
Outline: (§2)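 Selectivity index is CC50/EC50, both taken from MTS-based CPE reduction assays in the same cell line (Vero or RD).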

Enterovirus A71 [4] = experiment: Antiviral activity against Enterovirus 71 infected in human RD cells after 24 to 36 hrs by MTS-based CPE reduction assay; type: functional, organism-based
Outline: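 RD cells given serial compound dilutions with EV71. Incubated at 37 °C for 24-36 h until full CPE in the virus control. Viability read by MTS/PMS at 498 nm. EC50 is the concentration giving 50% inhibition of virus-induced CPE. At least three independent experiments.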

RD = experiment: Cytotoxicity against human RD cells assessed as reduction in cell viability after 24 to 36 hrs by MTS-based CPE reduction assay; type: functional; outline: as §1
[5] = Selectivity index, ratio of CC50 for human RD cells to EC50 for Enterovirus 71; type: toxicity, cell-based; conditions: read-out: Ratio CC50/EC50; outline: as §2
[6] = Enterovirus A, Vero, read-out: EC50
[7] = Enterovirus A, RD, read-out: EC50

SMILES	CC50 [1] [µM]	EC50 (Enterovirus A71 [2]; [6]) [nM]	selectivity ratio [3]	EC50 (Enterovirus A71 [4]; [7]) [nM]	CC50 (RD) [µM]	selectivity ratio [5]	EC50 (Enterovirus A71 [2]; vero)	EC50 (Enterovirus A71 [4]; rd)
Cc1ccc(C(=O)NNc2c(Br)cccc2Br)cc1	146	10800	13.5	24600	163	6.6		
CC(C)c1cccc(C(C)C)c1NNC(=O)c1ccc(C(C)(C)C)cc1		> 100000		> 100000				
O=C(NNc1c(Br)cccc1Br)c1ccccc1	> 216	860	> 251	2430	> 216	> 89.1		
O=C(NNc1c(Cl)cccc1Cl)c1ccccc1		> 100000		> 100000				
COc1ccc(C(=O)NNc2c(Cl)cccc2Cl)cc1	> 257	680	> 378	1360	> 257	> 189		
Cc1ccc(C(=O)NNc2c(C)cccc2C)cc1	> 315	5310	> 59.2	13600	> 315	> 23.2		
CCOc1ccc(C(=O)NNc2c(Cl)cccc2Cl)cc1	> 246	330	> 746	370	> 246	> 665		
CCc1ccc(C(=O)NNc2c(Cl)cccc2Cl)cc1	> 259	940	> 275	1680	> 259	> 154		
CCCc1ccc(C(=O)NNc2c(C)cccc2C)cc1	> 283	950	> 298	2640	> 283	> 107		
COc1ccccc1C(=O)NNc1c(Cl)cccc1Cl		> 100000		> 100000				
Cc1ccc(C(=O)NNc2c(Cl)cccc2Cl)cc1	> 271	1280	> 212	960	> 271	> 281		
N#Cc1ccc(C(=O)NNc2c(Cl)cccc2Cl)cc1							Not Active	Not Active
CCOc1ccc(NNC(=O)c2c(Cl)cccc2Cl)cc1		> 100000		> 100000				
CCc1ccc(C(=O)NNc2c(C)cccc2C)cc1	135	1570	86.2	2750	164	59.7		
COc1ccc(C(=O)NNc2c(C)cccc2Cl)cc1	> 275	5740	> 47.9	15400	> 275	> 17.9		
O=C(NNc1c(Cl)cccc1Cl)c1cccc(Cl)c1							Not Active	Not Active
O=C(NNc1c(Cl)cccc1Cl)c1cccs1		> 100000		> 100000				
CCc1ccc(C(=O)NNc2c(Br)cccc2Br)cc1	> 201	930	> 216	1580	> 201	> 127		
CCOc1ccc(C(=O)NNc2c(Br)cccc2Br)cc1	> 193	370	> 522	530	> 193	> 362		
O=C(NNc1c(Cl)cccc1Cl)c1ccc(Cl)cc1		> 100000		> 100000				
O=C(NNc1c(Cl)cccc1Cl)c1ccc(F)cc1							Not Active	Not Active
O=C(NNc1c(Cl)cccc1Cl)c1ccc([N+](=O)[O-])cc1							Not Active	Not Active
CCCc1ccc(C(=O)NNc2c(C)cccc2Cl)cc1	80.2	920	87.2	2160	113	52.4		
O=C(NNc1c(Cl)cccc1Cl)c1ccc(Br)cc1							Not Active	Not Active
